According to ChEMBL document CHEMBL1142894, “Preparation of 5-aryl-3-alkylthio-l,2,4-triazoles and corresponding sulfones with antiinflammatory-analgesic activity” (Bioorg Med Chem, 2007):
Activity calls are given as the source filed them. The calls are words filed in the database; no cut-off is given here.

Experiments:
[1] = test system: Mus musculus; assay: Antiinflammatory activity against carrageenan-induced paw edema in Swiss albino mouse assessed as swelling thickness at 50 mg/kg, po after 90 mins; type: functional
How it was run: (§1)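 Oral dosing in 0.5% CMC; vehicle to controls. Then carrageenan (0.5 mg/25 ll, freshly suspended in 154 mM saline) injected into the right hind paw subplantar tissue; saline into the left paw. Right-left footpad thickness difference measured by dial gauge calliper every 90 min over 6 h. Inhibition % is relative to vehicle control. n = 6; mean ± SEM.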

[2] = test system: Mus musculus; assay: Analgesic activity against p-benzoquinone-induced abdominal constriction in Swiss albino mouse assessed as number of writhings at 100 mg/kg, po; type: functional, Abdomen
How it was run: (§2)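 Test samples given orally in 0.5% CMC; vehicle to controls. 60 min later, 2.5% (v/v) p-benzoquinone in distilled water, 0.1 ml/10 g, given i.p. Mice housed singly; writhes counted for 15 min starting 5 min after injection. Activity is % change from vehicle controls. n = 6; mean ± SEM.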

[3] = test system: Mus musculus; assay: Inhibition of carrageenan-induced paw edema in Swiss albino mouse at 25 mg/kg, po after 270 mins relative to control; type: functional; conditions: 4.5 h; how it was run: as §1
[4] = test system: Mus musculus; assay: Antiinflammatory activity against carrageenan-induced paw edema in Swiss albino mouse assessed as swelling thickness at 200 mg/kg, po after 360 mins; type: functional; how it was run: as §1
[5] = test system: Mus musculus; assay: Antiinflammatory activity against carrageenan-induced paw edema in Swiss albino mouse assessed as swelling thickness at 100 mg/kg, po after 180 mins; type: functional; how it was run: as §1
[6] = test system: Mus musculus; assay: Inhibition of p-benzoquinone-induced writhing in Swiss albino mouse at 50 mg/kg, po relative to control; type: functional
How it was run: (§3)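 Mice, n = 6 per group, dosed orally with a suspension in 0.5% sodium CMC. 60 min later, 0.1 ml/10 g of 2.5% […] p-benzoquinone in distilled water given ip. Abdominal writhes counted per animal for 15 min, starting 5 min after injection. Expressed as % change in mean writhing count versus vehicle controls.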

[7] = test system: Mus musculus; assay: Gastric-ulcerogenic effect in Swiss albino mouse assessed as lesions at 200 mg/kg, po; type: functional, organism-based; parameters: dose 200 mg/kg
How it was run: (§4)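 Mice killed under deep ether anesthesia 3 h after the writhing test; the oral dose in 0.5% CMC was the one used in that test. Stomachs removed, opened along the great curvature and examined under a dissecting microscope for lesions or bleeding. Reported as ratio of ulceration; n = 6.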

[8] = test system: Mus musculus; assay: Antiinflammatory activity against carrageenan-induced paw edema in Swiss albino mouse assessed as swelling thickness at 200 mg/kg, po after 270 mins; type: functional; how it was run: as §1
[9] = test system: Mus musculus; assay: Inhibition of carrageenan-induced paw edema in Swiss albino mouse at 50 mg/kg, po after 180 mins relative to control; type: functional; conditions: 3 h; how it was run: as §1
[10] = test system: Mus musculus; assay: Gastric-ulcerogenic effect in Swiss albino mouse assessed as lesions at 50 mg/kg, po; type: functional, organism-based; parameters: dose 50 mg/kg; how it was run: as §4
[11] = test system: Mus musculus; assay: Inhibition of carrageenan-induced paw edema in Swiss albino mouse at 25 mg/kg, po after 360 mins relative to control; type: functional; conditions: 6 h; how it was run: as §1
[12] = test system: Mus musculus; assay: Inhibition of carrageenan-induced paw edema in Swiss albino mouse at 100 mg/kg, po after 360 mins relative to control; type: functional; conditions: 6 h; how it was run: as §1
[13] = test system: Mus musculus; assay: Antiinflammatory activity against carrageenan-induced paw edema in Swiss albino mouse assessed as swelling thickness at 25 mg/kg, po after 180 mins; type: functional; how it was run: as §1
[14] = test system: Mus musculus; assay: Inhibition of carrageenan-induced paw edema in Swiss albino mouse at 50 mg/kg, po after 270 mins relative to control; type: functional; conditions: 4.5 h
How it was run: (§5)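 Mice, n = 6 per group. Test agent given orally as a suspension in 0.5% sodium CMC in distilled water; controls received vehicle only. Afterwards, 0.5 mg/25 ll carrageenan in saline (154 mM NaCl) injected subplantar into the right hind paw, saline into the left. Right-minus-left footpad thickness measured by dial gauge caliper every 90 min for 6 h. Inhibition is relative to vehicle-control group means.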

[15] = test system: Mus musculus; assay: Analgesic activity against p-benzoquinone-induced abdominal constriction in Swiss albino mouse assessed as number of writhings at 200 mg/kg, po; type: functional, Abdomen; how it was run: as §2
[16] = test system: Mus musculus; assay: Antiinflammatory activity against carrageenan-induced paw edema in Swiss albino mouse assessed as swelling thickness at 100 mg/kg, po after 270 mins; type: functional; how it was run: as §1
[17] = test system: Mus musculus; assay: Inhibition of p-benzoquinone-induced writhing in Swiss albino mouse at 200 mg/kg, po relative to control; type: functional; how it was run: as §3
[18] = test system: Mus musculus; assay: Antiinflammatory activity against carrageenan-induced paw edema in Swiss albino mouse assessed as swelling thickness at 100 mg/kg, po after 90 mins; type: functional; how it was run: as §1
[19] = test system: Mus musculus; assay: Analgesic activity against p-benzoquinone-induced abdominal constriction in Swiss albino mouse assessed as number of writhings at 25 mg/kg, po; type: functional, Abdomen; how it was run: as §2
[20] = test system: Mus musculus; assay: Gastric-ulcerogenic effect in Swiss albino mouse assessed as lesions at 100 mg/kg, po; type: functional, organism-based; parameters: dose 100 mg/kg; how it was run: as §4
[21] = test system: Mus musculus; assay: Antiinflammatory activity against carrageenan-induced paw edema in Swiss albino mouse assessed as swelling thickness at 50 mg/kg, po after 360 mins; type: functional; how it was run: as §1
[22] = test system: Mus musculus; assay: Gastric-ulcerogenic effect in Swiss albino mouse assessed as lesions at 25 mg/kg, po; type: functional, organism-based; parameters: dose 25 mg/kg; how it was run: as §4
[23] = test system: Mus musculus; assay: Inhibition of p-benzoquinone-induced writhing in Swiss albino mouse at 25 mg/kg, po relative to control; type: functional; how it was run: as §3
[24] = test system: Mus musculus; assay: Inhibition of p-benzoquinone-induced writhing in Swiss albino mouse at 100 mg/kg, po relative to control; type: functional; how it was run: as §3
[25] = test system: Mus musculus; assay: Antiinflammatory activity against carrageenan-induced paw edema in Swiss albino mouse assessed as swelling thickness at 50 mg/kg, po after 270 mins; type: functional; how it was run: as §1
[26] = test system: Mus musculus; assay: Antiinflammatory activity against carrageenan-induced paw edema in Swiss albino mouse assessed as swelling thickness at 25 mg/kg, po after 360 mins; type: functional; how it was run: as §1
[27] = test system: Mus musculus; assay: Inhibition of carrageenan-induced paw edema in Swiss albino mouse at 100 mg/kg, po after 180 mins relative to control; type: functional; conditions: 3 h; how it was run: as §1
[28] = test system: Mus musculus; assay: Antiinflammatory activity against carrageenan-induced paw edema in Swiss albino mouse assessed as swelling thickness at 50 mg/kg, po after 180 mins; type: functional; how it was run: as §1
[29] = test system: Mus musculus; assay: Antiinflammatory activity against carrageenan-induced paw edema in Swiss albino mouse assessed as swelling thickness at 25 mg/kg, po after 90 mins; type: functional; how it was run: as §1
[30] = test system: Mus musculus; assay: Inhibition of carrageenan-induced paw edema in Swiss albino mouse at 50 mg/kg, po after 90 mins relative to control; type: functional; conditions: 1.5 h; how it was run: as §5
[31] = test system: Mus musculus; assay: Antiinflammatory activity against carrageenan-induced paw edema in Swiss albino mouse assessed as swelling thickness at 25 mg/kg, po after 270 mins; type: functional; how it was run: as §1
[32] = test system: Mus musculus; assay: Antiinflammatory activity against carrageenan-induced paw edema in Swiss albino mouse assessed as swelling thickness at 200 mg/kg, po after 90 mins; type: functional; how it was run: as §1
[33] = test system: Mus musculus; assay: Inhibition of carrageenan-induced paw edema in Swiss albino mouse at 25 mg/kg, po after 90 mins relative to control; type: functional; conditions: 1.5 h; how it was run: as §1
[34] = test system: Mus musculus; assay: Antiinflammatory activity against carrageenan-induced paw edema in Swiss albino mouse assessed as swelling thickness at 200 mg/kg, po after 180 mins; type: functional; how it was run: as §1
[35] = test system: Mus musculus; assay: Inhibition of carrageenan-induced paw edema in Swiss albino mouse at 100 mg/kg, po after 270 mins relative to control; type: functional; conditions: 4.5 h; how it was run: as §1
[36] = test system: Mus musculus; assay: Analgesic activity against p-benzoquinone-induced abdominal constriction in Swiss albino mouse assessed as number of writhings at 50 mg/kg, po; type: functional, Abdomen; how it was run: as §2
[37] = test system: Mus musculus; assay: Inhibition of carrageenan-induced paw edema in Swiss albino mouse at 100 mg/kg, po after 90 mins relative to control; type: functional; conditions: 1.5 h; how it was run: as §1
[38] = test system: Mus musculus; assay: Antiinflammatory activity against carrageenan-induced paw edema in Swiss albino mouse assessed as swelling thickness at 100 mg/kg, po after 360 mins; type: functional; how it was run: as §1
[39] = test system: Mus musculus; assay: Inhibition of carrageenan-induced paw edema in Swiss albino mouse at 25 mg/kg, po after 180 mins relative to control; type: functional; conditions: 3 h; how it was run: as §1
[40] = test system: Mus musculus; assay: Inhibition of carrageenan-induced paw edema in Swiss albino mouse at 50 mg/kg, po after 360 mins relative to control; type: functional; conditions: 6 h; how it was run: as §5

## CSc1nnc(-c2ccc(Cl)cc2)[nH]1
[1]
  Activity: 37.4 10^-2mm
[2]
  Activity: 34.1
[3]
  inhibition in vivo at 25 mg/kg: 20.5%
[4]
  Activity: 76.8 10^-2mm
[5]
  Activity: 38.3 10^-2mm
[6]
  inhibition in vivo at 50 mg/kg: 33.7%
[7]
  Activity: Active
[8]
  Activity: 65.9 10^-2mm
[9]
  inhibition in vivo at 50 mg/kg: 30.6%
[10]
  Activity: Active
[11]
  inhibition in vivo at 25 mg/kg: 18.2%
[12]
  inhibition in vivo at 100 mg/kg: 30.2%
[13]
  Activity: 48.9 10^-2mm
[14]
  inhibition in vivo at 50 mg/kg: 34.9%
[15]
  Activity: 43.3
[16]
  Activity: 43 10^-2mm
[17]
  inhibition in vivo at 200 mg/kg: 15.8%
[18]
  Activity: 34 10^-2mm
[19]
  Activity: 44.7
[20]
  Activity: Active
[21]
  Activity: 47.1 10^-2mm
[22]
  Activity: Active
[23]
  inhibition in vivo at 25 mg/kg: 13%
[24]
  inhibition in vivo at 100 mg/kg: 27.9%
[25]
  Activity: 42.2 10^-2mm
[26]
  Activity: 58.9 10^-2mm
[27]
  inhibition in vivo at 100 mg/kg: 25.6%
[28]
  Activity: 41.2 10^-2mm
[29]
  Activity: 43.5 10^-2mm
[30]
  inhibition in vivo at 50 mg/kg: 29.7%
[31]
  Activity: 51.5 10^-2mm
[32]
  Activity: 54.7 10^-2mm
[33]
  inhibition in vivo at 25 mg/kg: 18.2%
[34]
  Activity: 61.2 10^-2mm
[35]
  inhibition in vivo at 100 mg/kg: 26.9%
[36]
  Activity: 34.1
[37]
  inhibition in vivo at 100 mg/kg: 24.1%
[38]
  Activity: 48 10^-2mm
[39]
  inhibition in vivo at 25 mg/kg: 17.7%
[40]
  inhibition in vivo at 50 mg/kg: 34.6%
